ChEMBL document CHEMBL1154842, “Synthesis, radiolabeling, and biological evaluation of (R)- and (S)-2-amino-3-[(18)F]fluoro-2-methylpropanoic acid (FAMP) and (R)- and (S)-3-[(18)F]fluoro-2-methyl-2-N-(methylamino)propanoic acid (NMeFAMP) as potential PET radioligands for imaging brain tumors” (J Med Chem, 2010)

Legend:
[1] = system: Brain; assay: Biodistribution in brain of Fischer 344 rat bearing rat 9L cells at 20 uCi, iv after 15 mins; format: ADME, organism-based; details: in vivo, 0.25 h
In short: (§1)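 Male Fischer 344 rats (200–250 g) carrying intracranial 9L gliosarcoma (5×10^4 cells implanted stereotactically, 10–12 days growth), under ketamine:xylazine anaesthesia. About 20 μCi tracer in 0.5 mL sterile saline given via tail-vein catheter. Groups of 4–5 were killed by intracardiac KCl at 15 (NMeFAMP only), 30, 60 or 120 min. Tissues were weighed and gamma-counted, decay-corrected, and reported as %ID/g, mean ± SD.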

[2] = system: Brain; assay: Biodistribution in brain of Fischer 344 rat bearing rat 9L cells at 20 uCi, iv after 30 mins; format: ADME, organism-based; details: in vivo, 0.5 h; in short: as §1
[3] = Biodistribution in tumor of Fischer 344 rat bearing rat 9L cells at 20 uCi, iv after 30 mins; format: ADME, organism-based, Neoplasm; details: in vivo, 0.5 h; in short: as §1
[4] = Ratio of drug level from tumor to brain of Fischer 344 rat bearing rat 9L cells at 20 uCi, iv after 120 mins; format: ADME, organism-based; details: in vivo, 2 h
[5] = system: Blood; assay: Biodistribution in blood of Fischer 344 rat bearing rat 9L cells at 20 uCi, iv after 30 mins; format: ADME, organism-based; details: in vivo, 0.5 h; in short: as §1
[6] = system: Blood; assay: Biodistribution in blood of Fischer 344 rat bearing rat 9L cells at 20 uCi, iv after 60 mins; format: ADME, organism-based; details: in vivo, 1 h; in short: as §1
[7] = system: Blood; assay: Biodistribution in blood of Fischer 344 rat bearing rat 9L cells at 20 uCi, iv after 120 mins; format: ADME, organism-based; details: in vivo, 2 h; in short: as §1
[8] = system: Heart; assay: Biodistribution in heart of Fischer 344 rat bearing rat 9L cells at 20 uCi, iv after 30 mins; format: ADME, organism-based; details: in vivo, 0.5 h; in short: as §1
[9] = system: Heart; assay: Biodistribution in heart of Fischer 344 rat bearing rat 9L cells at 20 uCi, iv after 60 mins; format: ADME, organism-based; details: in vivo, 1 h; in short: as §1
[10] = system: Heart; assay: Biodistribution in heart of Fischer 344 rat bearing rat 9L cells at 20 uCi, iv after 120 mins; format: ADME, organism-based; details: in vivo, 2 h; in short: as §1
[11] = system: Lung; assay: Biodistribution in lung of Fischer 344 rat bearing rat 9L cells at 20 uCi, iv after 30 mins; format: ADME, organism-based; details: in vivo, 0.5 h; in short: as §1
[12] = system: Lung; assay: Biodistribution in lung of Fischer 344 rat bearing rat 9L cells at 20 uCi, iv after 60 mins; format: ADME, organism-based; details: in vivo, 1 h; in short: as §1
[13] = system: Lung; assay: Biodistribution in lung of Fischer 344 rat bearing rat 9L cells at 20 uCi, iv after 120 mins; format: ADME, organism-based; details: in vivo, 2 h; in short: as §1
[14] = system: Liver; assay: Biodistribution in liver of Fischer 344 rat bearing rat 9L cells at 20 uCi, iv after 30 mins; format: ADME, organism-based; details: in vivo, 0.5 h; in short: as §1
[15] = system: Liver; assay: Biodistribution in liver of Fischer 344 rat bearing rat 9L cells at 20 uCi, iv after 60 mins; format: ADME, organism-based; details: in vivo, 1 h; in short: as §1
[16] = system: Liver; assay: Biodistribution in liver of Fischer 344 rat bearing rat 9L cells at 20 uCi, iv after 120 mins; format: ADME, organism-based; details: in vivo, 2 h; in short: as §1
[17] = system: Pancreas; assay: Biodistribution in pancreas of Fischer 344 rat bearing rat 9L cells at 20 uCi, iv after 30 mins; format: ADME, organism-based; details: in vivo, 0.5 h; in short: as §1
[18] = system: Pancreas; assay: Biodistribution in pancreas of Fischer 344 rat bearing rat 9L cells at 20 uCi, iv after 60 mins; format: ADME, organism-based; details: in vivo, 1 h; in short: as §1
[19] = system: Pancreas; assay: Biodistribution in pancreas of Fischer 344 rat bearing rat 9L cells at 20 uCi, iv after 120 mins; format: ADME, organism-based; details: in vivo, 2 h; in short: as §1
[20] = system: Spleen; assay: Biodistribution in spleen of Fischer 344 rat bearing rat 9L cells at 20 uCi, iv after 30 mins; format: ADME, organism-based; details: in vivo, 0.5 h; in short: as §1
[21] = system: Spleen; assay: Biodistribution in spleen of Fischer 344 rat bearing rat 9L cells at 20 uCi, iv after 60 mins; format: ADME, organism-based; details: in vivo, 1 h; in short: as §1
[22] = system: Spleen; assay: Biodistribution in spleen of Fischer 344 rat bearing rat 9L cells at 20 uCi, iv after 120 mins; format: ADME, organism-based; details: in vivo, 2 h; in short: as §1
[23] = system: Kidney; assay: Biodistribution in kidney of Fischer 344 rat bearing rat 9L cells at 20 uCi, iv after 30 mins; format: ADME, organism-based; details: in vivo, 0.5 h; in short: as §1
[24] = system: Kidney; assay: Biodistribution in kidney of Fischer 344 rat bearing rat 9L cells at 20 uCi, iv after 60 mins; format: ADME, organism-based; details: in vivo, 1 h; in short: as §1
[25] = system: Kidney; assay: Biodistribution in kidney of Fischer 344 rat bearing rat 9L cells at 20 uCi, iv after 120 mins; format: ADME, organism-based; details: in vivo, 2 h; in short: as §1
[26] = system: Muscle tissue; assay: Biodistribution in muscle of Fischer 344 rat bearing rat 9L cells at 20 uCi, iv after 30 mins; format: ADME, organism-based; details: in vivo, 0.5 h; in short: as §1
[27] = system: Muscle tissue; assay: Biodistribution in muscle of Fischer 344 rat bearing rat 9L cells at 20 uCi, iv after 60 mins; format: ADME, organism-based; details: in vivo, 1 h; in short: as §1
[28] = system: Muscle tissue; assay: Biodistribution in muscle of Fischer 344 rat bearing rat 9L cells at 20 uCi, iv after 120 mins; format: ADME, organism-based; details: in vivo, 2 h; in short: as §1
[29] = system: Bone; assay: Biodistribution in bone of Fischer 344 rat bearing rat 9L cells at 20 uCi, iv after 30 mins; format: ADME, organism-based, Bone element; details: in vivo, 0.5 h; in short: as §1
[30] = system: Bone; assay: Biodistribution in bone of Fischer 344 rat bearing rat 9L cells at 20 uCi, iv after 60 mins; format: ADME, organism-based, Bone element; details: in vivo, 1 h; in short: as §1
[31] = system: Bone; assay: Biodistribution in bone of Fischer 344 rat bearing rat 9L cells at 20 uCi, iv after 120 mins; format: ADME, organism-based, Bone element; details: in vivo, 2 h; in short: as §1
[32] = Biodistribution in testis of Fischer 344 rat bearing rat 9L cells at 20 uCi, iv after 30 mins; format: ADME, organism-based; details: in vivo, 0.5 h; in short: as §1
[33] = Biodistribution in testis of Fischer 344 rat bearing rat 9L cells at 20 uCi, iv after 60 mins; format: ADME, organism-based; details: in vivo, 1 h; in short: as §1
[34] = Biodistribution in testis of Fischer 344 rat bearing rat 9L cells at 20 uCi, iv after 120 mins; format: ADME, organism-based; details: in vivo, 2 h; in short: as §1
[35] = system: Blood; assay: Biodistribution in blood of Fischer 344 rat bearing rat 9L cells at 20 uCi, iv after 15 mins; format: ADME, organism-based; details: in vivo, 0.25 h; in short: as §1
[36] = system: Heart; assay: Biodistribution in heart of Fischer 344 rat bearing rat 9L cells at 20 uCi, iv after 15 mins; format: ADME, organism-based; details: in vivo, 0.25 h; in short: as §1
[37] = system: Lung; assay: Biodistribution in lung of Fischer 344 rat bearing rat 9L cells at 20 uCi, iv after 15 mins; format: ADME, organism-based; details: in vivo, 0.25 h; in short: as §1
[38] = system: Liver; assay: Biodistribution in liver of Fischer 344 rat bearing rat 9L cells at 20 uCi, iv after 15 mins; format: ADME, organism-based; details: in vivo, 0.25 h; in short: as §1
[39] = system: Pancreas; assay: Biodistribution in pancreas of Fischer 344 rat bearing rat 9L cells at 20 uCi, iv after 15 mins; format: ADME, organism-based; details: in vivo, 0.25 h; in short: as §1
[40] = system: Spleen; assay: Biodistribution in spleen of Fischer 344 rat bearing rat 9L cells at 20 uCi, iv after 15 mins; format: ADME, organism-based; details: in vivo, 0.25 h; in short: as §1
[41] = system: Kidney; assay: Biodistribution in kidney of Fischer 344 rat bearing rat 9L cells at 20 uCi, iv after 15 mins; format: ADME, organism-based; details: in vivo, 0.25 h; in short: as §1
[42] = system: Muscle tissue; assay: Biodistribution in muscle of Fischer 344 rat bearing rat 9L cells at 20 uCi, iv after 15 mins; format: ADME, organism-based; details: in vivo, 0.25 h; in short: as §1
[43] = system: Bone; assay: Biodistribution in bone of Fischer 344 rat bearing rat 9L cells at 20 uCi, iv after 15 mins; format: ADME, organism-based, Bone element; details: in vivo, 0.25 h; in short: as §1
[44] = Biodistribution in testis of Fischer 344 rat bearing rat 9L cells at 20 uCi, iv after 15 mins; format: ADME, organism-based; details: in vivo, 0.25 h; in short: as §1
[45] = rat, in vivo, iv, 1 h
[46] = rat, in vivo, iv, 1 h; remark: listed apart in the source
[47] = system: Brain; assay: Biodistribution in brain of Fischer 344 rat bearing rat 9L cells at 20 uCi, iv after 15 mins; details: in vivo
[48] = Ratio of drug level from tumor to brain of Fischer 344 rat bearing rat 9L cells at 20 uCi, iv after 60 mins; details: in vivo, 1 h

Q: What does the source list for `CN[C@](C)(C[18F])C(=O)O.Cl`?
A: Drug uptake [1]: 0.06 % ID/g; Drug uptake [2]: 0.06 % ID/g; Ratio [3]: 30.2; Ratio [4]: 35.4; Drug uptake [5]: 0.31 % ID/g; Drug uptake [6]: 0.24 % ID/g; Drug uptake [7]: 0.14 % ID/g; Drug uptake [8]: 0.3 % ID/g; Drug uptake [9]: 0.31 % ID/g; Drug uptake [10]: 0.21 % ID/g; Drug uptake [11]: 0.87 % ID/g; Drug uptake [12]: 0.5 % ID/g; Drug uptake [13]: 0.42 % ID/g; Drug uptake [14]: 0.71 % ID/g; Drug uptake [15]: 0.88 % ID/g; Drug uptake [16]: 0.6 % ID/g; Drug uptake [17]: 3.4 % ID/g; Drug uptake [18]: 4.34 % ID/g; Drug uptake [19]: 3.78 % ID/g; Drug uptake [20]: 0.51 % ID/g; Drug uptake [21]: 0.53 % ID/g; Drug uptake [22]: 0.49 % ID/g; Drug uptake [23]: 9.48 % ID/g; Drug uptake [24]: 5.18 % ID/g; Drug uptake [25]: 2.22 % ID/g; Drug uptake [26]: 0.26 % ID/g; Drug uptake [27]: 0.24 % ID/g; Drug uptake [28]: 0.22 % ID/g; Drug uptake [29]: 0.32 % ID/g; Drug uptake [30]: 0.37 % ID/g; Drug uptake [31]: 0.25 % ID/g; Drug uptake [32]: 0.13 % ID/g; Drug uptake [33]: 0.13 % ID/g; Drug uptake [34]: 0.08 % ID/g; Drug uptake [35]: 0.54 % ID/g; Drug uptake [36]: 0.32 % ID/g; Drug uptake [37]: 0.86 % ID/g; Drug uptake [38]: 0.83 % ID/g; Drug uptake [39]: 3.52 % ID/g; Drug uptake [40]: 0.57 % ID/g; Drug uptake [41]: 11.58 % ID/g; Drug uptake [42]: 0.25 % ID/g; Drug uptake [43]: 0.46 % ID/g; Drug uptake [44]: 0.19 % ID/g; Drug uptake [45]: 0.05 % ID/g; Drug uptake [46]: 1.46 % ID/g; Ratio [47]: 20.4; Ratio [48]: 28.7
